Measured values of several laboratories.
Each line is one published result; the experiments were not run side by side.
CYP2D6: Cytochrome P450 2D6 (CYP2D6, Homo sapiens, UniProt P10635)

| Compound | tested on | assay | system | setting | endpoint | result |
| --- | --- | --- | --- | --- | --- | --- |
| CC[C@@H]1CN(C(=O)NCC(F)(F)F)C[C@@H]1c1cnc2cnc3[nH]ccc3n12 |  |  | beagle dog, plasma | oral, 1 mg/kg, single dose | AUC(0-inf) | 0.582 µg·h/mL |
| COC(=O)C1CCN(C(=O)c2cccc(NCc3cnc4nc(N)nc(N)c4n3)c2)CC1 | CYP2D6 | enzyme activity, inhibitor, luciferase |  | 10 µM | inhibition | -11.1% |
| CC(C)(C)c1nc(-c2cccc(NS(=O)(=O)c3c(F)cccc3F)c2F)c(-c2ccnc(N)n2)s1 | WM 266-4 | cell growth or viability, MTT |  | 1.6 µg, 48 h | viability | 64.6% |
| Oc1c(-n2ccnn2)cnn1-c1cc(N2CCOCC2)ncn1 |  |  | female dog, plasma | oral, 1.5 mg/kg | half-life | 2.2 h |
| COC(=O)C1CCN(C(=O)c2ccc(N(CCCO)Cc3cnc4nc(N)nc(N)c4n3)cc2)CC1 | CYP2D6 | enzyme activity, inhibitor, luciferase |  | 10 µM | inhibition | -27.1% |
| Cc1ccc(C(CS(=O)(=O)c2ccccc2)=NNC2=NC(=O)C(=NNc3ccc([N+](=O)[O-])cc3)S2)cc1 | WM 266-4 | cell growth or viability, MTT |  | 1.6 µg, 48 h | viability | 50.5% |
| COc1cc2c3c(n(CCCN4CCOCC4)c(=O)c2cc1OC)-c1cc2c(cc1C3=O)OCO2 |  |  | female beagle dog, plasma | intravenous, 10 mg/m², infusion | half-life | 8 h |
| CC(C)(O)c1coc(S(=O)(=O)NC(=O)Nc2c3c(cc4c2CCC4)CCC3)c1 | J774.A1 | cell growth or viability, MTT |  | 10 µM, 4 h | viability | 94.9% |
| COCCc1ccc(OCC(O)CNC(C)C)cc1 (stereo not drawn) | CYP2D6 |  | human, plasma | oral, 100 mg, single dose, healthy volunteers | AUC(0-t) | 0.758 µg·h/mL |
| C[C@@H]1CCC[C@H](n2cnc(-c3cc(Cl)ccc3-n3cc(Cl)nn3)cc2=O)c2cc(ccn2)-c2c(cnn2C(F)F)NC1=O |  |  | male rabbit, plasma | intravenous, 0.8 mg/kg | Vd | 1.4 L/kg |
| Cc1nc(-c2cnc(NC(C)C)n(C)c2=O)ccc1Oc1ccnc(-c2cnn(C)c2)c1 |  |  | male beagle dog, plasma | oral, 10 mg/kg | AUC(0-t) | 19.5 µg·h/mL |
| CNC(=O)c1cc(Oc2ccc(NC(=O)Nc3ccc(Cl)c(C(F)(F)F)c3)cc2)ccn1 | WM 266-4 | cell growth or viability, MTT |  | 1.6 µg, 48 h | viability | 58.5% |
